From article PMC7746607 (Nature, 2020)

Assays:
MEK1-luc = MEK1-luc (Homo sapiens, UniProt Q02750); assay: NanoBRET washout, intracellular residence time on MEK1-luc; type: binding; conditions: 175-minute time course, tram-bo 1 μM
[1] = target: mouse KSR1-Nanoluc (KSR-bound MEK) (UniProt Q02750+Q61097); assay: NanoBRET in-cell steady-state competition with tram-bo tracer on KSR1-luc; type: binding; conditions: MEK1-luc vs KSR1-luc
KSR1-luc (KSR-bound MEK) = KSR1-luc (KSR-bound MEK) (UniProt Q02750+Q61097); assay: NanoBRET washout, intracellular residence time on KSR1-luc; type: binding, mouse; conditions: 175-minute time course, range of inhibitor concentrations, tram-bo 1 μM
RET-luc = RET-luc (Homo sapiens, UniProt P07949); assay: NanoBRET control kinase dose response, RET-luc; type: binding; conditions: 293T cells, tram-bo or tracer K5
SRC-luc = SRC-luc (Homo sapiens, UniProt P12931); assay: NanoBRET control kinase dose response, SRC-luc; type: binding; conditions: 293T cells, tram-bo or tracer K4
[2] = target: KSR1 and MEK1 interaction (UniProt Q02750+Q61097); type: cell-based, mouse KSR1, human HCT116 cells; conditions: HCT116, wild-type KSR1, 200 nM, 1 hour
Procedure, shortened: (§1)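 HCT116 cells were plated 48 h to ~70% confluency, then transfected (Lipofectamine 3000) with FLAG-KSR1 (2.3 μg, WT) or FLAG-BRAF (10 μg, WT). At 24 h cells got 0.1% DMSO or 200 nM test compound for 1 h, then were lysed in NP-40 buffer on ice for 30 min. 250 μg lysate was rotated 4 h at 4 °C with anti-MEK1/Protein A resin, with an IgG control. Anti-FLAG immunoblot; three independent experiments.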

[3] = target: BRAF and MEK1 interaction (Homo sapiens, UniProt Q02750); assay: IP/WB of endogenous MEK1 from HCT116 cells, BRAF pulldown; type: cell-based; conditions: HCT116, 200 nM, 1 hour
Procedure, shortened: as §1

Chain of SRC-luc (P12931 whole entry): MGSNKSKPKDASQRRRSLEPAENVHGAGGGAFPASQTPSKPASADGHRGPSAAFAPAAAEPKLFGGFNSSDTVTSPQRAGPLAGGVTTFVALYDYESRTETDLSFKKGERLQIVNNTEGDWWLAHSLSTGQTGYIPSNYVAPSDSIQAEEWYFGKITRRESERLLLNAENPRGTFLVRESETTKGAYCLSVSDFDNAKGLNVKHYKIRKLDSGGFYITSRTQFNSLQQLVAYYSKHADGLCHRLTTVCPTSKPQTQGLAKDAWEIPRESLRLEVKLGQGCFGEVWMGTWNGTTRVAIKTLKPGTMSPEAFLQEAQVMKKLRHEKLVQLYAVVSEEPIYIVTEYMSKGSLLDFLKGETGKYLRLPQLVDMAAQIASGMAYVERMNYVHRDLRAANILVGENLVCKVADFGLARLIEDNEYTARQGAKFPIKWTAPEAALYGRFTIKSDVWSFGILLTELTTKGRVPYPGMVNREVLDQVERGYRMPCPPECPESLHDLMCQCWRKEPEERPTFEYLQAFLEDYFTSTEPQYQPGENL
Chain of RET-luc (P07949 29-1114): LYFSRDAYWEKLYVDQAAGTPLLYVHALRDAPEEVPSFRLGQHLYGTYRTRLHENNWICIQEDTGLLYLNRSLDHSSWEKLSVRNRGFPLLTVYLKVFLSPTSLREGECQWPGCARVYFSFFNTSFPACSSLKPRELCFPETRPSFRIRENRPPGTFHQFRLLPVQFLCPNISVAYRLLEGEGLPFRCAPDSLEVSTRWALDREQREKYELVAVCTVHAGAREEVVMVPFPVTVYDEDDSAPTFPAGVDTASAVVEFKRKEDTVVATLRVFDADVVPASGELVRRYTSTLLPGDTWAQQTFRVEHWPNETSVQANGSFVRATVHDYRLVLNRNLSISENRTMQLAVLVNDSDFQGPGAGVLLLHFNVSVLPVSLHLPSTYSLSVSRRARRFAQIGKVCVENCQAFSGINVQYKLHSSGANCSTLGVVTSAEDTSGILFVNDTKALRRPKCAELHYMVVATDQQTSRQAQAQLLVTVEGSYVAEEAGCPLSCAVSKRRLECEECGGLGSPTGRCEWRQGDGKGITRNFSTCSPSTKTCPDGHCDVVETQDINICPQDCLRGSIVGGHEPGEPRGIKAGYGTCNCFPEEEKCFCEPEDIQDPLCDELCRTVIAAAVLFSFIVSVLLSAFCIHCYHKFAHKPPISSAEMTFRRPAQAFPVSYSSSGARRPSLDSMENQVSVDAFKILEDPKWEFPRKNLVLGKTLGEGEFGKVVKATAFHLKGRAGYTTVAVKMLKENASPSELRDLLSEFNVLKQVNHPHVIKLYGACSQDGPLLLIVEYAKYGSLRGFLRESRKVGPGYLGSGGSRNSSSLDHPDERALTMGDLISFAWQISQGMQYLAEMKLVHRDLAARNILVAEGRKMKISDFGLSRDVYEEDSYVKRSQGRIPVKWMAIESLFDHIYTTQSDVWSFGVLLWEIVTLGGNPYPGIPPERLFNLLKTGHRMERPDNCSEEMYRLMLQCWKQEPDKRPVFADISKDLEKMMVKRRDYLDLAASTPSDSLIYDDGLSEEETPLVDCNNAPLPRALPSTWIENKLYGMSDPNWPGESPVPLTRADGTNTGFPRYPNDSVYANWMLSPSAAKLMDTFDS
Chain of KSR1-luc (KSR-bound MEK) (Q02750 whole entry): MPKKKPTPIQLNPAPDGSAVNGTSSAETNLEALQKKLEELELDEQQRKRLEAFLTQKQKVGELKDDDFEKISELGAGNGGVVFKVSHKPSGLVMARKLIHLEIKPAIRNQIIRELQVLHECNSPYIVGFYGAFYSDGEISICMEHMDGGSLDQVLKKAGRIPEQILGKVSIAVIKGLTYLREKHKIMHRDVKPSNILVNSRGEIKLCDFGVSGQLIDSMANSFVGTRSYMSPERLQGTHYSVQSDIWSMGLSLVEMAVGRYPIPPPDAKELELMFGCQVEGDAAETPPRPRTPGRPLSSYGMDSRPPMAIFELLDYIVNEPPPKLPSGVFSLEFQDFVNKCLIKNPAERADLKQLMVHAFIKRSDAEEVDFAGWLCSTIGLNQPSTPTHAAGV
Chain of KSR1-luc (KSR-bound MEK) (Q61097 whole entry): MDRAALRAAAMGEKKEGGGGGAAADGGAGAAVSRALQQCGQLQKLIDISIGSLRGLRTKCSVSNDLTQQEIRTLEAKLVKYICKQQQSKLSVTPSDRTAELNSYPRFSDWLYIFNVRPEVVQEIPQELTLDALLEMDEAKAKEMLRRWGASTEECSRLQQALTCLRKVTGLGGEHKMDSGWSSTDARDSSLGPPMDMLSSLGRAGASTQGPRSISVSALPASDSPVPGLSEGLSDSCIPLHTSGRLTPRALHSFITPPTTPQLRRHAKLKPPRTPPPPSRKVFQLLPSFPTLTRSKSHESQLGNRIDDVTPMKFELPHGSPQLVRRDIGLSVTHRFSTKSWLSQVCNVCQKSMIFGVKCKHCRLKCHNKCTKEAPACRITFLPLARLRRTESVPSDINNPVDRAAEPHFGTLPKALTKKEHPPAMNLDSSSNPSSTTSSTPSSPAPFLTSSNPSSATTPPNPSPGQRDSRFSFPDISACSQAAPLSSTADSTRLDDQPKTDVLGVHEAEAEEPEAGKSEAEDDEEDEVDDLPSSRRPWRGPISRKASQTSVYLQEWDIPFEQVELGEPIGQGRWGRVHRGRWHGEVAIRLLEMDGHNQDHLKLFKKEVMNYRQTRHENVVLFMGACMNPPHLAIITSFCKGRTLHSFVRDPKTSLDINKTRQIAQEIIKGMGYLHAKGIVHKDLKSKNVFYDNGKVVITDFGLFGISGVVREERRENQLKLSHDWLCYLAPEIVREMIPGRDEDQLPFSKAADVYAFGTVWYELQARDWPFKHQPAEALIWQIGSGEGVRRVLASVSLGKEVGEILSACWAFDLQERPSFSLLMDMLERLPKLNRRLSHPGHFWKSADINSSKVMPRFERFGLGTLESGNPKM
Chain of BRAF and MEK1 interaction (Q02750 whole entry): as the sequence (Q02750 whole entry) above
Chain of mouse KSR1-Nanoluc (KSR-bound MEK) (Q02750 whole entry): as above
Chain of mouse KSR1-Nanoluc (KSR-bound MEK) (Q61097 whole entry): as the sequence (Q61097 whole entry) above
Chain of KSR1 and MEK1 interaction (Q02750 whole entry): as the sequence (Q02750 whole entry) above
Chain of KSR1 and MEK1 interaction (Q61097 whole entry): as the sequence (Q61097 whole entry) above
Chain of MEK1-luc (Q02750 whole entry): as the sequence (Q02750 whole entry) above

dissociation after washout on MEK1-luc (MEK1-luc) | difference in potency (IC50) between KSR1-luc and MEK1-luc [1] | dissociation after washout on KSR1-luc (BRET signal recovery) (KSR1-luc (KSR-bound MEK)) | dose response on RET-luc (RET-luc) | dose response on SRC-luc (SRC-luc) | co-immunoprecipitation of KSR1 via endogenous MEK [2] | co-immunoprecipitation of BRAF via endogenous MEK [3] | SMILES
dissociated more readily | ~ 20 fold | dissociated more readily |  |  |  |  | O=C(c1ccc(F)c(F)c1Nc1ccc(I)cc1F)N1CC(O)([C@@H]2CCCCN2)C1 [cobimetinib, Cobimetinib]
 |  |  | no discernible dose response | no discernible dose response | sustained pulldown of KSR1 | diminished binding of BRAF | CC(=O)Nc1cccc(-n2c(=O)n(C3CC3)c(=O)c3c(Nc4ccc(I)cc4F)n(C)c(=O)c(C)c32)c1 [trametinib, Trametinib]
